This is an account of results in publication PMC5844832 (Bioorganic & medicinal chemistry, 2017).

One test concerns the target T1, HOIL-UBL (Homo sapiens, UniProt Q9BYM8).
T1 sequence (Q9BYM8 37-128): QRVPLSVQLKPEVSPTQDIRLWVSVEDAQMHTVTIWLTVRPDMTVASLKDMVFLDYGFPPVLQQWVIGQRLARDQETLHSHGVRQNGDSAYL
Description: Native gel shift assay. Format: binding. Conditions: 2.5 μM FITC peptide, 50 μg/mL protein, 1 h 37 °C, hrCNE. The method in brief:
(§1)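 Recombinant protein, expressed in Rosetta (DE3) E. coli, was mixed at 50 μg/mL with 2.5 μM FITC-peptide in 1X ubiquitylation buffer, with or without 20 μM unlabelled peptide competitor. Mixtures were incubated 1 h at 37 °C and resolved on 5% acrylamide native gels (bis-Tris, pH 7.0; Tricine/imidazole/deoxycholate cathode buffer) at […] for 4–5 h at 4 °C. Fluorescent bands were imaged, with protein-only lanes as controls.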
(A gel shift assay detects complexes by their altered migration in electrophoresis.)

The target in a further test is T2, Petit-LUBAC (Homo sapiens, UniProt Q96EP0+Q9BYM8).
T2 sequence (Q96EP0 474-1072): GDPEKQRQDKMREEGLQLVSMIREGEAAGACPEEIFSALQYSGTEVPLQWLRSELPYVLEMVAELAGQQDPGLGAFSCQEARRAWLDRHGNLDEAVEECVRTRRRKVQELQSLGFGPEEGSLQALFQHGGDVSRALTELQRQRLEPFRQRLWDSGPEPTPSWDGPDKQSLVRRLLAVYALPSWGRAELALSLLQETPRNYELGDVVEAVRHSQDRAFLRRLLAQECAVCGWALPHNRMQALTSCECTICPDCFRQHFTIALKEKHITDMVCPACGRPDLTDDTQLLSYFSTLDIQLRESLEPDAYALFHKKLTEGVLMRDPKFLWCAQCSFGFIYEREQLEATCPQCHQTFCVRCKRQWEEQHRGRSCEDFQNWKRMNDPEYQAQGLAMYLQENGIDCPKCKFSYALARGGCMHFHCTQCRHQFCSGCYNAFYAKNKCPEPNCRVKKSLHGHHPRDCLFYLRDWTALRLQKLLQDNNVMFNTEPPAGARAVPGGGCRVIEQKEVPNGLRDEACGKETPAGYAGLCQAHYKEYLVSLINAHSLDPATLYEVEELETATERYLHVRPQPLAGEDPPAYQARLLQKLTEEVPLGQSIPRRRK
T2 sequence (Q9BYM8 1-191): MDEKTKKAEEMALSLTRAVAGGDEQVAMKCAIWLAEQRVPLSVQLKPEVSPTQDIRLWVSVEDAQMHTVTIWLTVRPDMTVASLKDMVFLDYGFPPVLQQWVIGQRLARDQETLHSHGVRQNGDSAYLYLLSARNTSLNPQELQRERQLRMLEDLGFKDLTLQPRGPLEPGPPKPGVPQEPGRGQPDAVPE
The experiment in a line: Native gel shift assay. Conditions: 2.5 μM FITC peptide, 50 μg/mL protein, 1 h 37 °C, hrCNE. Format: binding. The method in brief:
as §1

A further test concerns the target T3, HOIP-UBA (Homo sapiens, UniProt Q96EP0).
T3 sequence (Q96EP0 480-636): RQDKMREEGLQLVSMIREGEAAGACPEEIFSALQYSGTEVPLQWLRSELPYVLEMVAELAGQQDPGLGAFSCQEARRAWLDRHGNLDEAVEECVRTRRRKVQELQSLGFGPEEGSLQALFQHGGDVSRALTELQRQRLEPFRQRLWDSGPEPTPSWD
The experiment in a line: Native gel shift assay. Format: binding. Conditions: 2.5 μM FITC peptide, 50 μg/mL protein, 1 h 37 °C, hrCNE.

The next test has as its target T4, GST-HOIP-UBA (human, UniProt Q96EP0 480-636).
T4 sequence: T3 sequence (Q96EP0 480-636)
Description: SPR.

Test [1] has as its target T5, HOIP residues 474-1072 (the HOIP chain of Petit-LUBAC) (human, UniProt Q96EP0 474-1072).
T5 sequence (looked up): T2 sequence (Q96EP0 474-1072)
The experiment in a line: native gel or EMSA.

Another test addresses T6, His6-HOIL-UBL (human, UniProt Q9BYM8-1 37-137).
T6 sequence: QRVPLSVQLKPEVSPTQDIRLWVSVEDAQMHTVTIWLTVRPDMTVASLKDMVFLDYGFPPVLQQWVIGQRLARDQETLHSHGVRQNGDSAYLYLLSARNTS
The experiment in a line: SPR. On the technique in general: SPR reads the build-up and loss of mass on a sensor chip optically.

Test [2] deals with T7, Petit-LUBAC (truncated sub-complex of LUBAC: HOIL-1L 1-191 and HOIP 474-1072) (human, UniProt Q9BYM8-1 1-191; Q96EP0 474-1072).
T7 sequence (looked up) 1: T2 sequence (Q9BYM8 1-191)
T7 sequence (looked up) 2: T2 sequence (Q96EP0 474-1072)
The experiment in a line: native gel or EMSA.

*: point of attachment. FITC = O=C1OC2(c3ccc(O)cc3Oc3cc(O)ccc32)c2ccc(NC(=S)*)cc21; βAla = NCCC(=O)O

As for “1: unstapled peptide based on 22-amino acid region of HOIP-UBA (residues 606-627) ({Ac-βAla}-SRALTELQRQRLEPFRQRLWDS-NH2) [Compound 1]”, in the test with HOIL-UBL, the “Gel shift of FITC-labelled peptide with HOIL-UBL” value was “no shift was observed”. Further, the “Gel shift of FITC-labelled peptide with Petit-LUBAC” value in the test with Petit-LUBAC is given as “higher shifted molecular weight”. The “Gel shift of FITC-labelled peptide with HOIP-UBA” value with HOIP-UBA is “a shift similar to the one observed with Petit-LUBAC was observed”.

B1: N-P2G (6), N-stapled P2G HOIP peptide (peptide)
chain: SRALTELQRQRLEGFRQRLWDS
modifications: N-terminal β-alanine; N-terminal acetyl; hydrocarbon staple between two cross-linking amino acids in the N-terminal (α8) helix
A word on the Kd: it is the free concentration of one partner at which half of the binding sites on the other are occupied at equilibrium, for simple one-to-one binding. Low readings indicate higher affinity, high ones lower affinity. Molecule B1 displayed a Kd in the test with GST-HOIP-UBA of 4.28 µM. This lies in the single-digit micromolar range.

B2: HOIL-1L residues 1-191 (the HOIL chain of Petit-LUBAC) (domain or fragment, human, UniProt Q9BYM8-1 1-191, looked up)
chain: T2 sequence (Q9BYM8 1-191)
Consider B2, for which the binding result in test [1] is “binds”.
In the case of {Ac-βAla}-SRALTELQRQRLEGFRQRLWDS-NH2 (peptide, UniProt Q96EP0 606-627, looked up) [P2G WT (5), unstapled HOIP peptide with proline-to-glycine substitution], the Kd is 97.3 µM in the test with His6-HOIL-UBL and 81.4 µM with GST-HOIP-UBA.
On to {FITC-βAla}-SRALTELQRQRLEPFRQRLWDS-NH2 (peptide, UniProt Q96EP0 606-627, looked up) [FITC labeled HOIP WT (1) peptide], for which the binding result in test [2] is “binds”.
